Experimental data published in ChEMBL document CHEMBL1156638, “Antibacterial cannabinoids from Cannabis sativa: a structure-activity study” (2008).
Values after ≈ are worked out from the molar mass of the structure shown.

How the values were obtained:
Assay type in all cases: functional
Staphylococcus aureus [1] = assay: Antibacterial activity against […] Staphylococcus aureus SA1199B after 18 hrs
Summary of the method: (§1)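 Broth microdilution in Mueller-Hinton broth adjusted to 20 mg/L Ca2+ and 10 mg/L Mg2+. Overnight cultures diluted in 0.9% saline to 5 ×10^5 cfu against a MacFarland standard. Compounds serially diluted twofold, inoculum added, incubated 37 °C for 18 h. DMSO (3.125%) control included. MIC taken as lowest concentration with no visible growth, done in duplicate. MTT (5 mg/mL methanolic) used.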

Staphylococcus aureus [2] = assay: Antibacterial activity against tetracycline-resistant Staphylococcus aureus XU212 after 18 hrs; conditions: XU212, 18 h; summary of the method: as §1
Staphylococcus aureus [3] = assay: Antibacterial activity against […] Staphylococcus aureus ATCC 25923 after 18 hrs; conditions: ATCC 25923, 18 h; summary of the method: as §1
Staphylococcus aureus [4] = assay: Antibacterial activity against epidemic methicillin-resistant Staphylococcus aureus 15 after 18 hrs; summary of the method: as §1
Staphylococcus aureus [5] = assay: Antibacterial activity against epidemic methicillin-resistant Staphylococcus aureus 16 after 18 hrs; summary of the method: as §1
Staphylococcus aureus [6] = assay: Antibacterial activity against macrolide-resistant Staphylococcus aureus RN4220 after 18 hrs; conditions: RN4220, 18 h; summary of the method: as §1

Compound | MIC (Staphylococcus aureus [1]) [µg/mL] | MIC (Staphylococcus aureus [2]) [µg/mL] | MIC (Staphylococcus aureus [3]) [µg/mL] | MIC (Staphylococcus aureus [4]) [µg/mL] | MIC (Staphylococcus aureus [5]) [µg/mL] | MIC (Staphylococcus aureus [6]) [µg/mL]
CCCCCc1cc(O)c(C/C=C(\C)CCC=C(C)C)c(O)c1C(=O)OC | 64 (≈ 171 µM) | 64 (≈ 171 µM) | – | – | – | –
C=C(C)[C@@H]1CCC(C)=C[C@H]1c1c(O)cc(CCCCC)c(C(=O)OC)c1O | > 128 | > 128 | > 128 | > 128 | > 128 | > 128
C=C(C)[C@@H]1CCC(C)=C[C@H]1c1c(OC)cc(CCCCC)cc1OC | > 128 | > 128 | > 128 | > 128 | > 128 | > 128
C=C(C)[C@@H]1CCC(C)=C[C@H]1c1c(O)cc(O)cc1CCCCC | 1 (≈ 3.18 µM) | 1 (≈ 3.18 µM) | 1 (≈ 3.18 µM) | 1 (≈ 3.18 µM) | 1 (≈ 3.18 µM) | 1 (≈ 3.18 µM)
CCCCCc1cc(O)c(C/C=C(\C)CCC=C(C)C)c(OC)c1 | > 128 | > 128 | > 128 | > 128 | > 128 | > 128
CCCCCc1cc(OC)c(C/C=C(\C)CCC=C(C)C)c(OC)c1 | > 128 | > 128 | > 128 | > 128 | > 128 | > 128
CCCCCc1cc(O)c(C/C=C(\C)CCC=C(C)C)c(O)c1C(=O)OCCc1ccccc1 | > 128 | > 128 | > 128 | > 128 | > 128 | > 128
C=C(C)[C@@H]1CCC(C)=C[C@H]1c1c(O)cc(CCCCC)cc1OC | > 128 | > 128 | > 128 | > 128 | > 128 | > 128
C=C(C)C1CCC(C)=CC1c1c(CCCCC)cc(O)c([C@@H]2C=C(C)CC[C@H]2C(=C)C)c1O (some centres not stated) | > 128 | > 128 | > 128 | > 128 | > 128 | > 128
CCCCCc1cc(O)cc(O)c1C/C=C(\C)CCC=C(C)C | 2 (≈ 6.32 µM) | 0.5 (≈ 1.58 µM) | 1 (≈ 3.16 µM) | 2 (≈ 6.32 µM) | – | 1 (≈ 3.16 µM)
CCCCCc1cc(OC(C)=O)c(C/C=C(\C)CCC=C(C)C)c(OC(C)=O)c1 | > 128 | > 128 | > 128 | > 128 | > 128 | > 128
C=C(C)[C@@H]1CCC(C)=C[C@H]1c1c(OC(C)=O)cc(CCCCC)cc1OC(C)=O | > 128 | > 128 | > 128 | > 128 | > 128 | > 128
C=C(C)[C@@H]1CCC(C)=C[C@H]1c1c(O)cc(CCCCC)c(C(=O)OCCc2ccccc2)c1O | > 128 | > 128 | > 128 | > 128 | > 128 | > 128
CCCCCc1cc(O)c2c(c1)OC(C)(CCC=C(C)C)C=C2 (configuration not stated) [CANNABICHROMENE] | 2 (≈ 6.36 µM) | 1 (≈ 3.18 µM) | 2 (≈ 6.36 µM) | 2 (≈ 6.36 µM) | 2 (≈ 6.36 µM) | 2 (≈ 6.36 µM)
C=C(C)[C@@H]1CCC(C)=C[C@H]1c1c(O)cc(CCCCC)c(C(=O)O)c1O [CANNABIDIOLIC ACID] | 2 (≈ 5.58 µM) | 2 (≈ 5.58 µM) | 2 (≈ 5.58 µM) | 2 (≈ 5.58 µM) | 2 (≈ 5.58 µM) | 2 (≈ 5.58 µM)
C=C(C)[C@@H]1CCC(C)=C[C@H]1c1c(O)cc(CCCCC)cc1O [CANNABIDIOL] | 1 (≈ 3.18 µM) | 1 (≈ 3.18 µM) | 0.5 (≈ 1.59 µM) | 1 (≈ 3.18 µM) | 1 (≈ 3.18 µM) | 1 (≈ 3.18 µM)
CCCCCc1cc(O)c(C/C=C(\C)CCC=C(C)C)c(O)c1C(=O)O [CANNABIGEROLIC ACID] | 4 (≈ 11.1 µM) | 4 (≈ 11.1 µM) | 4 (≈ 11.1 µM) | 2 (≈ 5.55 µM) | 4 (≈ 11.1 µM) | 2 (≈ 5.55 µM)
CCCCCc1cc(O)c(C/C=C(\C)CCC=C(C)C)c(O)c1 [CANNABIGEROL] | 1 (≈ 3.16 µM) | 1 (≈ 3.16 µM) | 1 (≈ 3.16 µM) | 2 (≈ 6.32 µM) | 1 (≈ 3.16 µM) | 1 (≈ 3.16 µM)
CCCCCc1cc(O)c2c(c1)OC(C)(C)c1ccc(C)cc1-2 [CANNABINOL] | 1 (≈ 3.22 µM) | 1 (≈ 3.22 µM) | 1 (≈ 3.22 µM) | 1 (≈ 3.22 µM) | – | 1 (≈ 3.22 µM)
CCCCCc1cc(O)c(C/C=C(\C)CCC(O)C(C)(C)O)c(O)c1 (configuration not stated) [CARMAGEROL] | 32 (≈ 91.3 µM) | 16 (≈ 45.6 µM) | 16 (≈ 45.6 µM) | 16 (≈ 45.6 µM) | 32 (≈ 91.3 µM) | 32 (≈ 91.3 µM)
CCCCCc1cc2c(c(O)c1C(=O)O)[C@@H]1C=C(C)CC[C@H]1C(C)(C)O2 [DELTA9-TETRAHYDROCANNABINOLIC ACID A] | 8 (≈ 22.3 µM) | 8 (≈ 22.3 µM) | 4 (≈ 11.2 µM) | 8 (≈ 22.3 µM) | 4 (≈ 11.2 µM) | 4 (≈ 11.2 µM)
CCCCCc1cc(O)c2c(c1)OC(C)(C)[C@@H]1CCC(C)=C[C@@H]21 [DRONABINOL] | 2 (≈ 6.36 µM) | 1 (≈ 3.18 µM) | 1 (≈ 3.18 µM) | 2 (≈ 6.36 µM) | 0.5 (≈ 1.59 µM) | 1 (≈ 3.18 µM)
CC[C@H]1OC(=O)[C@H](C)[C@@H](O[C@H]2C[C@@](C)(OC)[C@@H](O)[C@H](C)O2)[C@H](C)[C@@H](O[C@@H]2O[C@H](C)C[C@H](N(C)C)[C@H]2O)[C@](C)(O)C[C@@H](C)C(=O)[C@H](C)[C@@H](O)[C@]1(C)O [ERYTHROMYCIN] | 0.25 (≈ 0.341 µM) | > 128 | 0.25 (≈ 0.341 µM) | > 128 | > 128 | 64 (≈ 87.2 µM)
CCn1cc(C(=O)O)c(=O)c2cc(F)c(N3CCNCC3)cc21 [NORFLOXACIN] | 32 (≈ 100 µM) | 4 (≈ 12.5 µM) | 1 (≈ 3.13 µM) | 0.5 (≈ 1.57 µM) | 128 (≈ 401 µM) | 1 (≈ 3.13 µM)
Cc1onc(-c2ccccc2)c1C(=O)N[C@@H]1C(=O)N2[C@@H]1SC(C)(C)[C@@H]2C(=O)O [OXACILLIN] | 0.25 (≈ 0.623 µM) | 128 (≈ 319 µM) | 0.125 (≈ 0.311 µM) | 32 (≈ 79.7 µM) | > 128 | 0.25 (≈ 0.623 µM)
Oc1cccc(O)c1 [RESORCINOL] | > 256 | > 256 | > 256 | > 256 | > 256 | > 256
CN(C)[C@@H]1C(O)=C(C(N)=O)C(=O)[C@@]2(O)C(O)=C3C(=O)c4c(O)cccc4[C@@](C)(O)[C@H]3C[C@@H]12 [TETRACYCLINE] | 0.25 (≈ 0.563 µM) | 128 (≈ 288 µM) | 0.25 (≈ 0.563 µM) | 0.125 (≈ 0.281 µM) | 0.125 (≈ 0.281 µM) | 0.25 (≈ 0.563 µM)
CCCCCc1cc(O)cc(O)c1 [WHILE OLIVETOL] | 64 (≈ 355 µM) | 64 (≈ 355 µM) | 128 (≈ 710 µM) | 64 (≈ 355 µM) | 64 (≈ 355 µM) | 64 (≈ 355 µM)
